# Measured values as given in ChEMBL document CHEMBL1157149, “Phosphonate-linked pyrrolo[2,1-c][1,4]benzodiazepine conjugates: synthesis, DNA-binding affinity and cytotoxicity” (2008).
# Calls of active or inactive are those of the source. The rule behind the calls is not given here.
# How the values were obtained:
# [1] = Cytotoxicity against human DWD cells after 48 hrs by SRB method
# SiHa = assay: Cytotoxicity against human SiHa cells after 48 hrs by SRB method
# MCF7 = assay: Cytotoxicity against human MCF7 cells after 48 hrs by SRB method; conditions: MCF7, 48 h
# KB = assay: Cytotoxicity against human KB cells after 48 hrs by SRB method
# [2] = Cytotoxicity against human GURAV cells after 48 hrs by SRB method
# A2780 = assay: Cytotoxicity against human A2780 cells after 48 hrs by SRB method; conditions: A2780, 48 h
# COLO 205 = assay: Cytotoxicity against human Colo205 cells after 48 hrs by SRB method; conditions: COLO 205, 48 h
# DNA = assay: Binding affinity to calf thymus DNA assessed as change in thermal stability at pH 7.0 after 18 hrs by thermal denaturation assay; type: nucleic-acid assay; conditions: Bos taurus
# Summary of the method: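 CT-DNA duplex at 100 µM (in phosphate) with ligand at 20 µM (1:5 ligand/DNA molar ratio) in 10 mM sodium phosphate, 1 mM EDTA, pH 7.00; compound added from concentrated MeOH solution. Incubated at 37 °C for 18 h. Absorbance at 260 nm followed while heating at 1 °C/min over 40–90 °C. Tm taken from dA260/dT derivative maxima; ΔTm relative to DNA alone.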
# [3] = target: T1, Type II restriction enzyme BamHI (Bacillus amyloliquefaciens) (UniProt P23940); assay: Inhibition of BamH1 assessed as inhibition of pBR322 DNA cleavage
# T1 sequence (whole entry): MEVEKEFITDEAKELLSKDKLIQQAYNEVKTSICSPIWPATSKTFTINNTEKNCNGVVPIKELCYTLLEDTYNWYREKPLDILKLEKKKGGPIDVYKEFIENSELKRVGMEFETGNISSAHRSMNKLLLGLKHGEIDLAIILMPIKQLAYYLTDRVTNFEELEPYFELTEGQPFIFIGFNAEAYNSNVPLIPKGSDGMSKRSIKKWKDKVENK
# Summary of the method: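 PBD stocks were 100 μM in DMSO. Plasmid pBR322 (500 ng, single BamHI site) was preincubated with compound in 16 μL for 16 h at 37 °C. BamHI (20 U) and its buffer were then added to 20 μL, and digestion ran 1 h at 37 °C. Cut and uncut forms were resolved on 1% agarose in TAE (80 V, 2 h) and stained with ethidium bromide.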
# PC-3 = assay: Cytotoxicity against human PC3 cells after 48 hrs by SRB method; conditions: PC-3, 48 h
# [4] = Cytotoxicity against human melanoma cancer cells after 24 hrs by SRB method; type: functional; conditions: Melanoma cell
# K562 = assay: Cytotoxicity against human K562 cells after 48 hrs by SRB method; conditions: K562, 48 h
# [5] = Cytotoxicity against human renal cancer cells after 24 hrs by SRB method; type: functional; conditions: Cancer cell lines
# CCRF-CEM [6] = assay: Cytotoxicity against human CCRF-CEM cells after 48 hrs by SRB method; conditions: read-out: pLC50 (the source's name) (converted)
# MOLT-4 = assay: Cytotoxicity against human MOLT4 cells after 24 hrs by SRB method; type: functional; conditions: MOLT-4, 24 h
# [7] = Cytotoxicity against human prostate cancer cells after 24 hrs by SRB method; type: functional; conditions: Cancer cell lines
# RPMI-8226 = assay: Cytotoxicity against human RPMI8226 cells after 24 hrs by SRB method; type: functional; conditions: RPMI-8226, 24 h
# A549 = assay: Cytotoxicity against human A549 cells after 48 hrs by SRB method; conditions: A549, 48 h
# [8] = Cytotoxicity against human colon cancer cells after 24 hrs by SRB method; type: functional; conditions: Cancer cell lines
# [9] = Cytotoxicity against human ovarian cancer cells after 24 hrs by SRB method; type: functional; conditions: Cancer cell lines
# [10] = Cytotoxicity against human lung cancer cells after 24 hrs by SRB method; type: functional; conditions: Cancer cell lines
# CCRF-CEM [11] = assay: Cytotoxicity against human CCRF-CEM cells after 24 hrs by SRB method; type: functional
# [12] = Cytotoxicity against human CNS cancer cells after 48 hrs by SRB method; conditions: Cancer cell lines
# SR = assay: Cytotoxicity against human SR cells after 24 hrs by SRB method; type: functional
# [13] = Cytotoxicity against human leukemia cells after 48 hrs by SRB method; conditions: Leukemia cell
# HL-60 = assay: Cytotoxicity against human HL60 cells after 48 hrs by SRB method; conditions: HL-60, 48 h
# [14] = Cytotoxicity against human breast cancer cells after 24 hrs by SRB method; type: functional; conditions: Cancer cell lines
# [15] = Cytotoxicity against human leukemia cells after 24 hrs by SRB method; type: functional; conditions: Leukemia cell, read-out: pTGI (converted)
# [16] = read-out: pLC50 (the source's name) (converted)
smiles,measurement,setting,value
COc1cccc2c1C(=O)c1c(O)c3c(c(O)c1C2=O)C[C@@](O)(C(=O)CO)C[C@@H]3O[C@H]1C[C@H](N)[C@H](O)[C@H](C)O1 [DOXORUBICIN],GI50,[1],0.11 µM
same,GI50,SiHa,0.18 µM
same,GI50,MCF7,0.18 µM
same,GI50,KB,0.17 µM
same,GI50,[2],0.17 µM
same,GI50,A2780,0.17 µM
same,GI50,COLO 205,0.14 µM
CCOP(=O)(CCCOc1cc2c(cc1OC)C(=O)N1CCC[C@H]1C=N2)OCC,GI50,[1],2.2 µM
same,GI50,SiHa,2.1 µM
same,ΔTm,DNA,4.5 °C
same,GI50,MCF7,2.02 µM
same,GI50,KB,2.11 µM
CCOP(=O)(CCCN1CCN(CCCOc2cc3c(cc2OC)C(=O)N2CCC[C@H]2C=N3)CC1)OCC,Activity,[3],Active
same,ΔTm,DNA,9.9 °C
CCOP(=O)(CCN1CCN(CCCOc2cc3c(cc2OC)C(=O)N2CCC[C@H]2C=N3)CC1)OCC,Activity,[3],Active
same,ΔTm,DNA,9 °C
CCOP(=O)(CCCN1CCN(CCCCCOc2cc3c(cc2OC)C(=O)N2CCC[C@H]2C=N3)CC1)OCC,Activity,[3],Active
same,GI50,[1],0.18 µM
same,GI50,SiHa,2.46 µM
same,ΔTm,DNA,10 °C
same,GI50,MCF7,2.21 µM
same,GI50,PC-3,30.5 µM
same,GI50,[2],2.18 µM
same,GI50,A2780,2.02 µM
same,GI50,COLO 205,2.39 µM
COc1cc2c(cc1OCCCN1CCN(C)CC1)N=C[C@@H]1CCCN1C2=O,ΔTm,DNA,6.9 °C
CCOP(=O)(CCCN1CCN(CCCCOc2cc3c(cc2OC)C(=O)N2CCC[C@H]2C=N3)CC1)OCC,ΔTm,DNA,7.1 °C
CCOP(=O)(CCN1CCN(CCCCCOc2cc3c(cc2OC)C(=O)N2CCC[C@H]2C=N3)CC1)OCC,GI50,[4],7.76 µM
same,CC50,[4]; [16],81.3 µM
same,TGI,[4]; read-out: pTGI (converted),30.2 µM
same,GI50,K562,2.34 µM
same,CC50,K562; [16],> 100 µM
same,TGI,K562; read-out: pTGI,> 100 µM
same,GI50,[5],9.77 µM
same,CC50,[5]; [16],95.5 µM
same,TGI,[5]; read-out: pTGI (converted),53.7 µM
same,Activity,[3],Active
same,CC50,CCRF-CEM [6],> 100 µM
same,GI50,MOLT-4,2.14 µM
same,CC50,MOLT-4; [16],> 100 µM
same,TGI,MOLT-4; read-out: pTGI (converted),6.31 µM
same,GI50,SiHa,0.21 µM
same,GI50,[7],17.8 µM
same,CC50,[7]; [16],100 µM
same,TGI,[7]; read-out: pTGI (converted),63.1 µM
same,ΔTm,DNA,7.2 °C
same,GI50,RPMI-8226,2.29 µM
same,CC50,RPMI-8226; [16],> 100 µM
same,GI50,A549,2.64 µM
same,GI50,[8],10 µM
same,CC50,[8]; [16],93.3 µM
same,TGI,[8]; read-out: pTGI (converted),46.8 µM
same,GI50,MCF7,2.01 µM
same,GI50,[9],13.8 µM
same,CC50,[9]; [16],100 µM
same,TGI,[9]; read-out: pTGI (converted),55 µM
same,GI50,[10],10 µM
same,CC50,[10]; [16],100 µM
same,TGI,[10]; read-out: pTGI (converted),45.7 µM
same,GI50,CCRF-CEM [11],1.91 µM
same,GI50,[12],3.02 µM
same,CC50,[12]; [16],89.1 µM
same,TGI,[12]; read-out: pTGI (converted),30.2 µM
same,GI50,SR,1.38 µM
same,CC50,SR; [16],30.9 µM
same,TGI,SR; read-out: pTGI (converted),4.27 µM
same,GI50,[13],1.95 µM
same,CC50,[13]; [16],100 µM
same,GI50,PC-3,1.98 µM
same,GI50,KB,1.92 µM
same,GI50,[2],0.17 µM
same,GI50,HL-60,1.82 µM
same,CC50,HL-60; [16],> 100 µM
same,TGI,HL-60; read-out: pTGI (converted),8.32 µM
same,GI50,[14],5.62 µM
same,CC50,[14]; [16],95.5 µM
same,TGI,[14]; read-out: pTGI (converted),33.1 µM
same,GI50,A2780,0.17 µM
same,TGI,[15],12.3 µM
same,GI50,COLO 205,1.87 µM
COc1cc2c(cc1O)N=C[C@@H]1CCCN1C2=O,ΔTm,DNA,0.7 °C
